ChEMBL document CHEMBL1147367, “Bioactive furanonaphthoquinones from Crescentia cujete” (J Nat Prod, 1993)
≈ marks a conversion by molar mass, not a printed value.

Key:
Saccharomyces cerevisiae [1] = test: DNA damaging activity against DNA repair-deficient RS 322YK (rad 52Y) yeast assessed as drug level required to produce 12 mm zone of inhibition; assay type: functional
Procedure, shortened: (§1)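 Agar well-diffusion test on yeast: sample placed in 100 μl wells and growth-inhibition zones measured. Potency given as IC12 in μg/ml, the concentration giving a 12 mm inhibition zone. rad 52 strain RS 322 YK lacks the recombination pathway for double-strand-break repair. RS 188 N is the repair-proficient RAD+ counterpart.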

Vero = test: Cytotoxicity against african green monkey Vero cells; assay type: cell-based; details: Chlorocebus sabaeus
Procedure, shortened: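 Vero cells exposed to compound for 72 h; viability read by XTT staining; IC50 given in μg/ml.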

Saccharomyces cerevisiae [2] = test: DNA damaging activity against RS 188N (RAD+) yeast assessed as drug level required to produce 12 mm zone of inhibition; assay type: functional; procedure, shortened: as §1

SMILES | IC12 (Saccharomyces cerevisiae [1]) [µg/mL] | IC50 (Vero) [µg/mL] | IC12 (Saccharomyces cerevisiae [2]) [µg/mL]
CC(O)c1cc2c(o1)C(=O)c1ccccc1C2=O (stereo not given) | 14 | 0.41 (≈ 1.69 µM) | 180
CC(O)c1cc2c(o1)C(=O)c1cccc(O)c1C2=O (stereo not given) | 3 | 0.21 (≈ 0.813 µM) | 10
C=C(C)C1CC2=C(O1)C(=O)c1cccc(O)c1C2=O (stereo not given) | 80 | – | 140
C=C(C)[C@@H]1OC2=C(C(=O)c3c(ccc(OC)c3OC)C2=O)[C@@H]1O | 47 | 3.7 (≈ 11.7 µM) | > 1000
C=C(C)[C@H]1CC2=C(O1)C(=O)c1cccc(OC)c1C2=O | 48 | 4.3 (≈ 15.9 µM) | 280
C=C(C)[C@H]1CC2=C(O1)C(=O)c1ccc(OC)c(OC)c1C2=O | 33 | 4.7 (≈ 15.7 µM) | 120
CC[C@@]1(O)C(=O)OCc2c1cc1n(c2=O)Cc2cc3ccccc3nc2-1 [CAMPTOTHECIN] | 0.6 | 0.054 (≈ 0.155 µM) | 110
